Screening data deposited in PubChem BioAssay by Broad Institute.
A selection: hits, their analogues and other compounds. The true share with any hit is near 3.1%.
Cneo AK release: causes C. neoformans cell lysis; adenylate kinase release luminescence, 4 h; normalised: neutral wells 0, clomiphene wells 100; lysis activity, % at 15 µM; actives 0.2% (n = 360,000);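 active means mean lysis activity across replicates of at least 80%, whatever share of replicates individually reach that level; inactive means mean lysis activity below 80%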
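Test system: log-phase Cryptococcus neoformans yeast cells; Quantity: yeast cell density of 5 × 10^6 cells/mL; Buffer or medium: YPD; Doses: single compound concentration per well; Timing: 4 h at 37 °C static, read 1 h later; Measured by: AK luminescence; Read-out basis: lysis from increased AK signal; Control set: Clomiphene as positive control.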
DENV2 CPE: DENV2-induced cell death inhibition; DENV2-infected cells, cytopathic effect rescue, plate reader; CPE inhibition, % at 9.99 µM; actives 1.7% (n = 350,000); in the data active means CPE inhibition above about 20%, passing the limit was not always enough; tested in BHK-21 cells;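 further: 0% = median of neutral control wells and 100% = median of positive control wells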
miR-122 sensor: inhibitors of miR-122 in Huh7 cells | actives 0.3% (n = 340,000) | activation (reporter increase), % at 12.5 µM | Huh7 miR-122 Renilla luciferase sensor, 48 h; neutral wells = 0, positive control = 100;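 active means mean replicate activation score at least 90 and every replicate individually at or above 90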;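 further: higher luciferase means less miR-122 activity so hits act as miR-122 inhibitors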
rRNA inh HTS: inhibits bacterial ribosomal RNA function over humanized ribosomes; E. coli WT GFP vs humanized-ribosome RFP mutants, fluorescence, 24 h; active compounds read low; DMSO median 0, no signal -100; GFP signal change (wild-type ribosome), % (test concentration not listed); actives 1.6% (n = 350,000); AID 720706;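 active means significant combined selectivity score with lowered wild-type GFP, culture density cut under 30%, mutant RFP and density less affected; inactive means any of these conditions unmet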
E-selectin induc: induces E-selectin expression in human endothelial cells; P16581; HUVEC E-selectin immunofluorescence imaging; normalized: neutral wells 0, TNF-alpha wells 100; activation, % at 7.58 µM; actives 0.37% (n = 260,000);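 active means mean E-selectin-positive cell signal at least 10% of the positive control, reached in at least 60% of replicates, without over 20% cell loss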
Target sequence (P16581 whole entry, looked up): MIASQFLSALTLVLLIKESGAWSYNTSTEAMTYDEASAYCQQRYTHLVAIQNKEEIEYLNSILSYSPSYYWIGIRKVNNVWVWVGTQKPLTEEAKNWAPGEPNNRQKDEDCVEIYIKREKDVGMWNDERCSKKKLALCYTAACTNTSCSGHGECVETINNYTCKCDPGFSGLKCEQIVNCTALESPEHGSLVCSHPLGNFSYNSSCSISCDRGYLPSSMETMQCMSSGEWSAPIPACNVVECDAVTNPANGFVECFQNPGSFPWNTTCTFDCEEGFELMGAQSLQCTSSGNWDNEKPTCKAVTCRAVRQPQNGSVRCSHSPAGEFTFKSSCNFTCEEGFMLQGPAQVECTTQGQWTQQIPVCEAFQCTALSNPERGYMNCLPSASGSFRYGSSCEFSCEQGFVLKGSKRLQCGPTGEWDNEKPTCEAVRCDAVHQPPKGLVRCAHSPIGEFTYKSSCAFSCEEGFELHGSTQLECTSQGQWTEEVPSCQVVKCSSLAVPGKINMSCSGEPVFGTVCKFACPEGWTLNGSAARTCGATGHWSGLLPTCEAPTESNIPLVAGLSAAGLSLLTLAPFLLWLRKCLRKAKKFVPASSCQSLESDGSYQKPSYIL
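System: HUVEC / Compound: single concentration / Signal: immunofluorescence imaging / Read-out: percent E-selectin-positive cells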
An asterisk follows results filed as active; ? = inconclusive; . = not tested or not shown; ! = a repeat was not active; [ ] = another dose, or the depositor's remark.

SMILES	Cneo AK release	DENV2 CPE	miR-122 sensor	rRNA inh HTS	E-selectin induc
CO[C@H](CN(C)S(=O)(=O)c1cccc(Cl)c1)[C@H](C)CN([C@@H](C)CO)S(=O)(=O)c1cccc(Cl)c1	-1	-2	.	-3	0
CCOc1cccc(C2NC(=S)NC(C)=C2C(=O)Nc2ccccc2)c1 (stereo not drawn)	-6	.	0	.	.
Cc1ccc(S(=O)(=O)Nc2ccc3c(c2)C(=O)N([C@H](C)CO)C[C@H](C)[C@H](CN(C)C(=O)c2ccncc2)OCCCC[C@H](C)O3)cc1	0	-6	-4[16.7 µM]	1	.
O=C(C[C@H]1C=C[C@@H](NS(=O)(=O)c2ccccc2)[C@@H](CO)O1)NCc1ccncn1	-1	-1	.	5	0
C/C=C/c1ccc2c(c1)O[C@H](CN(C)C(=O)C1CCC1)[C@@H](C)CN([C@H](C)CO)S2(=O)=O	.	.	18[16.7 µM]	-2	0
CCN(C(=O)COC(=O)/C=C/c1ccco1)C1CCCCC1	-1	8	.	-5	111*
C[C@H](CO)N1C[C@H](C)[C@H](CN(C)Cc2ccncc2)Oc2ccc(NC(=O)Cn3cnnn3)cc2CC1=O	0	23*	-10[16.7 µM]	2	0
CC(=O)N1[C@@H]2CN(S(C)(=O)=O)C[C@H]1C2c1ccccc1 (stereo partly drawn)	.	.	.	1	.
Oc1cccc(/C=N/N(Cc2ccccc2)c2ccccc2)c1	.	-4	.	-42*	0
O=C(CN1CCOCC1)N1CCCCN2[C@H](C1)[C@@H](c1ccc(C#Cc3ccccc3F)cc1)[C@@H]2CO	5	-4	7[16.7 µM]	1	0
COc1cccc(NC(=O)N2C[C@H](O)COC[C@@H]3O[C@H](CC(=O)NC4Cc5ccccc5C4)CC[C@H]32)c1	0	-1	-4[16.7 µM]	-8	0
CO[C@@H]1CN(C)C(=O)c2ccc(NC(=O)c3cnccn3)cc2OC[C@H](C)N(C(=O)C2CC2)C[C@@H]1C	-2	-1	.	0	0
CCN(CC)c1ccc(C(=S)NC2CCCCC2)cc1	-1	.	.	-21*	1
CN(C)c1ccc(C(=S)NC2CCCCC2)cc1	.	6	.	9	.
Cc1ccc(OCC(=O)N2N=C(c3ccc(Cl)cc3)CC2c2ccco2)c([N+](=O)[O-])n1 (stereo not drawn)	.	3	.	-2	.
O=[N+]([O-])c1cccc2ccc(/C=C/c3ccc(Cl)cc3)nc12	.	5	.	-2	.
OC[C@@H]1CC[C@@H]2O[C@H](CCc3ccc(-c4ccccc4)cc3)[C@@H](n3cc(C4CC4)nn3)C[C@@H]2O1	.	20*	.	.	.
CN(C)C(CNc1ncnc2sc3c(c12)CCCCC3)c1ccco1 (stereo not drawn)	.	-4	.	-38*	0
COc1ccc(S(=O)(=O)N(C)C[C@@H]2Oc3c(NC(=O)Nc4c(C)noc4C)cccc3C(=O)N([C@@H](C)CO)C[C@H]2C)cc1	.	.	.	-2	3
O=C(CN1C(=O)c2ccccc2S1(=O)=O)NCCSCc1ccccc1Cl	-1	5	2	0	.
COc1ccc2c3c([nH]c2c1)[C@@H](CO)N(C(=O)Nc1cccc(F)c1)CC31CN(CC2CCOCC2)C1	.	?	.	-3	0
CO[C@@H]1CN(C)C(=O)c2ccc(NC(=O)Nc3ccccc3)cc2OC[C@@H](C)N(C(C)=O)C[C@H]1C	.	26*	.	1	0
CCCCOc1ccc(S(=O)(=O)Nc2ccc(NC(C)=O)cc2)cc1	0	.	205*	.	.
COc1ccc(S(=O)(=O)N(C)C[C@H]2Oc3c(NC(=O)Nc4c(C)noc4C)cccc3C(=O)N([C@@H](C)CO)C[C@H]2C)cc1	-1	-6	-4[16.7 µM]	2	175*!
C[C@H]1CN([C@@H](C)CO)S(=O)(=O)c2ccc(C3=CCCCC3)cc2O[C@@H]1CN(C)C(=O)Cc1ccncc1	-4	-1	5[16.7 µM]	1	1
SMILES	Cneo AK release	DENV2 CPE	miR-122 sensor	rRNA inh HTS	E-selectin induc
C[C@@H]1CCCCO[C@@H](CN(C)C(=O)C2CCCCC2)[C@@H](C)CN([C@@H](C)CO)C(=O)c2cc(NC(=O)Nc3ccc(F)cc3)ccc2O1	1	21*	-9[16.7 µM]	3	0
COc1ccc(S(=O)(=O)Nc2ccc3c(c2)C(=O)N([C@H](C)CO)C[C@@H](C)[C@H](CN(C)S(=O)(=O)c2cccs2)OCCCC[C@@H](C)O3)cc1	0	4	-14[16.7 µM]	-4	.
Cc1ccc(S(=O)(=O)N[C@@H]2C=C[C@@H](CC(=O)N3CCc4ccccc4C3)O[C@@H]2CO)cc1	-4	28*	.	-4	0
CN(C(=O)CSc1nc2c(c(=O)[nH]1)CCCC2)C1CCCCC1	.	0	-3	-15*	.
COc1cc(/C=N/NC(=O)c2cc(-c3cccn3C)n[nH]2)cc(OC)c1OC	-2	.	9	.	.
COc1ccc(C=NNC(=O)c2ccccc2NS(=O)(=O)c2cccs2)cc1O	-1	?	-5	-26*	4
Cc1noc(C)c1NC(=O)Nc1ccc2c(c1)C(=O)N([C@@H](C)CO)C[C@@H](C)[C@@H](CN(C)Cc1ccc(C(F)(F)F)cc1)OCCCC[C@@H](C)O2	1	-6	3[16.7 µM]	2	0
CC(=O)N(C)C[C@@H]1Oc2ncc(C#CC3(O)CCCC3)cc2C(=O)N([C@H](C)CO)C[C@@H]1C	7	31*	-1[16.7 µM]	4	0
CCc1c(C2(O)CCCCC2)[nH]c2c(C(=O)OC)cc(Cl)cc12	-3	30*	1	-16	0
O=C(C[C@@H]1CC[C@@H]2[C@H](COC[C@@H](O)CN2S(=O)(=O)c2ccc(Cl)cc2)O1)NCCN1CCCC1	4	27*	-3[16.7 µM]	4	0
CC(=O)c1cccc(NC(=O)c2ccc(NC(=O)CCS(=O)(=O)c3cccs3)cc2)c1	1	28*	4	-1	.
CC(C)(C)OC(=O)N1CCC(NC(=O)c2nc[nH]c2C(=O)NCC(=O)OCc2ccccc2)CC1	0	38*	-1	-13	0
C[C@H]1CN([C@@H](C)CO)C(=O)c2cc(-c3cccnc3)cnc2O[C@@H]1CN(C)Cc1ccc(-c2ccccc2)cc1	-13	4	.	-5	1
COc1ccc(-c2cccc(NS(=O)(=O)c3cc([N+](=O)[O-])ccc3C)c2)nn1	-4	-3	135*	7	6
FC(F)Sc1ccc(-n2cc(-c3ccc(Cl)cc3)[n+]3c2CCC3)cc1	.	.	.	.	2
